Source: PubChem (several laboratories)
A selection: hits, their analogues and other compounds. The true share with any hit is near 1.4%.
HDAC3 inh – inhibitors of human histone deacetylase 3 | 0.15% of 320,000 active | AID 2718 | recombinant HDAC3, fluorogenic peptide/trypsin coupled, fluorescence | inhibition, % at 8.3 µM; in the data active = inhibition above about 26%, passing the limit was not always enough; inconclusive = no clear call, values can overlap the other calls
Target sequence (O15379 whole entry, looked up): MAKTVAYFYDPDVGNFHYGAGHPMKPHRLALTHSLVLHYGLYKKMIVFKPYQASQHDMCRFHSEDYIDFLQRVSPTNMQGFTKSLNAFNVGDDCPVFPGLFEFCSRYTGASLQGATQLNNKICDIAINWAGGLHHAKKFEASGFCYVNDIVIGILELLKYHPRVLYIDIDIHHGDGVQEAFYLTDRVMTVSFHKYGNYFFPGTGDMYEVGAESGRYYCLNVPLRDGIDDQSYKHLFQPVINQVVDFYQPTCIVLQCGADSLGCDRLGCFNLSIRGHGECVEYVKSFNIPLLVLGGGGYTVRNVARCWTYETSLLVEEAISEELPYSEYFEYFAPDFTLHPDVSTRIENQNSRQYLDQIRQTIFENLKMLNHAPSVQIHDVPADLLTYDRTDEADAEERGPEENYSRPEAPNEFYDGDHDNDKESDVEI
IDE cell activ – boosts human insulin-degrading enzyme activity in HEK cells | P14735 | FAbeta-B cleavage, fluorescence polarization; 0% vehicle, 100% cell-free pure enzyme wells | activation, % at 5.96 µM | 0.073% of 340,000 active;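 active = activation above the mean of all tested compounds plus 3 SD, set per screening campaign, cut at about 17% in these data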
TbMetRS inhib – Trypanosoma brucei MetRS inhibition; inhibition, % at 11.9 µM; purified T. brucei MetRS, ATP depletion, Kinase-Glo luminescence; AID 624268; 0.4% of 360,000 active;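 active = inhibition above a per-plate cutoff of the control wells' mean inhibition plus 3 SD, cut at about 5.5% in these data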
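System: purified T. brucei MetRS enzyme / Detection: Kinase-Glo luciferase luminescence reporting remaining unconsumed ATP / Medium: HEPES buffer with MgCl2, KCl, DTT, spermine, BSA, pyrophosphatase / Replication: singlicate, one well per compound / Evaluation: percent inhibition relative to median high and low control wells / Schedule: 2 h aminoacylation at 25 °C after 15 min preincubation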
CR mimetic SO – caloric restriction mimetics inhibiting age-related superoxide in yeast; S. cerevisiae aged cells, superoxide DHE fluorescence; active compounds read low; superoxide response (% of plate mean), % at 10 µM; 0.18% of 330,000 active; AID 2690;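 active = superoxide response under a set limit, about three screen SD below normal, cut at about 65% in these data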;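 note: yeast aged for seven days with compound at 30 °C before DHE staining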
IDE cell inh – cellular human IDE inhibition; P14735; HEK cells, FAbetaB cleavage, fluorescence polarization; inhibition, % at 5.59 µM; 0.41% of 320,000 active;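 active = percent inhibition above the average of all tested compounds plus 3 SD, set per screening campaign, cut at about 16% in these data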;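 note: IDE supplied by intact live HEK cells; FP after avidin binding of uncleaved biotin substrate so inhibition keeps polarization high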
Efflux pump inh – antifungal efflux pump inhibition, Nile Red retention. inhibition, % at 10 µM. S. cerevisiae Candida pump triplex. 0.44% of 330,000 active;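 active = plate passing quality check with inhibition over a set limit, or well fluorescence over plate mean plus 4 SD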;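 note: Nile Red retained in pooled yeast measured as flow cytometry median fluorescence; higher means more Nile Red kept so more efflux inhibition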
TbMetRS confirm – confirmation of Trypanosoma brucei MetRS inhibitors. inhibition, % at 11.9 µM. T. brucei MetRS enzyme, luminescence (ATP depletion). shares compounds with TbMetRS inhib. 93% of 1,400 active; in the data active = inhibition above about 7%
Jurkat cytotox – kills Jurkat cells in T. brucei MetRS counterscreen; Jurkat cells viability, ATP luminescence; shares compounds with TbMetRS inhib; inhibition, % at 8.3 µM; AID 624413; 12% of 1,400 active; in the data active = inhibition above about 15%
Tb MetRS inh FP – inhibits T. brucei methionyl tRNA synthetase in orthogonal FP test. 44% of 1,400 active. inhibition, % at 11.9 µM. AID 651607. purified T. brucei MetRS, fluorescence polarization. shares compounds with TbMetRS inhib; in the data active = inhibition above about 17%
Of the large screens only hits and unclear results are named; the others gave an inactive call (follow-up assays come after a bar, where shown).

COC(=O)c1sc(-c2ccc(Cl)cc2)cc1NC(=O)COCC(=O)O	TbMetRS inhib 38 | TbMetRS confirm 37 | Jurkat cytotox inactive | Tb MetRS inh FP 25
Cc1ccc(C2=NS(=O)(=O)N(C)C(C(=O)NCc3ccc(F)cc3)=C2)cc1	TbMetRS inhib 9.8 | TbMetRS confirm 17 | Jurkat cytotox inactive | Tb MetRS inh FP inactive
CC1=NN(c2ccc(F)cc2)C(=O)C1C(c1cccc(O)c1)c1c(C)[nH]n(-c2ccc(F)cc2)c1=O (stereo unspecified)	TbMetRS inhib 19 | TbMetRS confirm inactive | Jurkat cytotox inactive | Tb MetRS inh FP inactive
Clc1ccc(-n2ncc3c(NCC4CCCO4)ncnc32)cc1 (stereo unspecified)	none
CC(C)(C)c1ccc(S(=O)(=O)Nc2ccc(Cc3ccncc3)cc2)cc1	none
Cc1ccc2nc(NCc3ccccc3)[nH]c2c1	TbMetRS inhib 17 | TbMetRS confirm 28 | Jurkat cytotox 70 | Tb MetRS inh FP inactive
C[C@H](NC(=O)[C@@H]1CSC2c3ccccc3C(=O)N21)C(=O)NCCc1ccc(F)cc1 (stereo partly specified)	none
CC(=O)Nc1ccc(SCC(=O)Nc2cc(C)on2)cc1	none
CCC(C)[C@H](NC(=O)NC(C)C)C(=O)O (stereo partly specified)	none
COc1ccc(NC(=O)c2cccc([N+](=O)[O-])c2)cc1	none
CC(C)OCCCNc1ncnc2c1[nH]c1ccccc12	TbMetRS inhib 74 | TbMetRS confirm 87 | Jurkat cytotox 38 | Tb MetRS inh FP 64
O=S(=O)(c1cccs1)N1CN(Cc2ccc(Cl)cc2)c2nc3ccccc3nc21	none
Cc1nc(-c2ccccc2)sc1-c1n[nH]c(=S)n1C	none
CC(=O)c1cc(NC(=O)c2cccc(C(F)(F)F)c2)c(=O)oc1/C=C/N(C)C	none
CCNC(=O)c1c(O)c2ccccc2[nH]c1=O	none
Nc1nc2ccccc2n1CCOc1ccc(F)cc1	TbMetRS inhib 49 | TbMetRS confirm 72 | Jurkat cytotox 17 | Tb MetRS inh FP 45
O=C(C(=O)N1CCN(C(=O)c2ccco2)CC1)c1c[nH]c2ccccc12	TbMetRS inhib 5.8 | TbMetRS confirm 12 | Jurkat cytotox inactive | Tb MetRS inh FP inactive
Oc1ccc(Br)cc1CNc1cnc2ccccc2c1	TbMetRS inhib 11 | TbMetRS confirm 15 | Jurkat cytotox 40 | Tb MetRS inh FP inactive
O=C(Cc1ccc(Nc2nc3ccc(Br)cc3[nH]2)cc1)NCCc1cccs1	TbMetRS inhib 84 | TbMetRS confirm 100 | Jurkat cytotox inactive | Tb MetRS inh FP 104
COc1cccc(/C(O)=C/c2nc3ccc(C(=O)NCCc4cccc(C)c4)cc3[nH]c2=O)c1	TbMetRS inhib 7.4 | TbMetRS confirm 6.6 | Jurkat cytotox 15 | Tb MetRS inh FP inactive
Cc1cc(-c2nnc(CCC(=O)NCCc3ccccc3F)o2)no1	none
C=CCOc1c(Br)cc(C2C3=C(CCCC3=O)N(C)C3=C2C(=O)CCC3)cc1OCC	TbMetRS inhib 9.5 | TbMetRS confirm 16 | Jurkat cytotox inactive | Tb MetRS inh FP inactive
Cc1ccc2nc(C3CCCN(C(=O)NCc4ccccc4)C3)[nH]c2c1 (stereo unspecified)	TbMetRS inhib 15 | TbMetRS confirm 23 | Jurkat cytotox inactive | Tb MetRS inh FP inactive
O=c1c2cc(Br)ccc2[nH]c(=S)n1Cc1ccccn1	TbMetRS inhib 10 | TbMetRS confirm 21 | Jurkat cytotox inactive | Tb MetRS inh FP inactive
O=C(CCCOc1ccc(Cl)cc1Cl)NCCc1nnc2ccccn12	TbMetRS inhib 7.8 | TbMetRS confirm 19 | Jurkat cytotox inactive | Tb MetRS inh FP inactive
COc1ccc(S(=O)(=O)Nc2ccccn2)cc1C(=O)Nc1ccccc1	none
CCS(=O)(=O)N1CCN(c2ccc(Cl)cc2[N+](=O)[O-])CC1	TbMetRS inhib 5.7 | TbMetRS confirm 14 | Jurkat cytotox inactive | Tb MetRS inh FP inactive
Cc1cccc(CN2CCc3c([nH]c4ccccc34)C2)c1	TbMetRS inhib 5.8 | TbMetRS confirm 15 | Jurkat cytotox inactive | Tb MetRS inh FP inactive
CCOC(=O)[C@H]1[C@H]2COc3ccc(OC)cc3[C@@H]2N2C(=O)c3cc(OC)c(OC)cc3NC(=O)[C@@]12C	none (no result: CR mimetic SO, Efflux pump inh)
COc1ccc(CCC(=O)N2c3ccccc3N=C(c3ccc(C(F)(F)F)cc3)C2C(=O)NC(C)C)cc1 (stereo unspecified)	none (no result: HDAC3 inh, IDE cell activ, CR mimetic SO, IDE cell inh, Efflux pump inh)
Cn1c(SCC(=O)NCc2ccco2)nnc1-c1c[nH]c2ccccc12	none
COc1ccc(S(=O)(=O)NC(=O)C2(C)CCN2C(=O)CCC2CCCC2)cc1OC (stereo unspecified)	none (no result: HDAC3 inh, IDE cell activ, CR mimetic SO, IDE cell inh, Efflux pump inh)
CC(O)CN1C(=O)C(CC(=O)Nc2ccc(Cl)cc2)SC1=Nc1ccccc1 (stereo unspecified)	TbMetRS inhib 27 | TbMetRS confirm 53 | Jurkat cytotox inactive | Tb MetRS inh FP 22
O=C(CN(Cc1ccccc1)C1=NCCS1)c1ccc(Cl)cc1	HDAC3 inh inconclusive, TbMetRS inhib 25 | TbMetRS confirm 42 | Jurkat cytotox inactive | Tb MetRS inh FP 23
C=C(C)CNC(=S)NNC(=O)c1ccncc1	none
Nc1c2c(nc3ccn(Cc4ccccc4)c(=O)c13)CCC2	none
CCCCCC[n+]1ccccc1/C=C/c1ccc(N(C)C)cc1	none (no result: HDAC3 inh, IDE cell activ, CR mimetic SO, IDE cell inh, Efflux pump inh)
CCCCOc1cccc(-c2cc(C(=O)NNC(=S)NCC)c3ccccc3n2)c1	none
COc1cc(CNc2nc3ccccc3[nH]2)cc(OC)c1OC	TbMetRS inhib 16 | TbMetRS confirm 32 | Jurkat cytotox inactive | Tb MetRS inh FP inactive
CN(CCc1ccccn1)C(=O)c1cccnc1Oc1ccc(Cl)cc1	none
CC1(C(=O)NCc2ccccc2)CSCC(=O)N1Cc1cccc(F)c1 (stereo unspecified)	none (no result: HDAC3 inh, IDE cell activ, CR mimetic SO, IDE cell inh, Efflux pump inh)
c1ccc(CNc2nc3ccccc3[nH]2)cc1	TbMetRS inhib 26 | TbMetRS confirm 35 | Jurkat cytotox inactive | Tb MetRS inh FP 20
O=c1[nH]nc(Cc2ccc(Cl)cc2Cl)c2ccccc12	TbMetRS inhib 8.2 | TbMetRS confirm 39 | Jurkat cytotox inactive | Tb MetRS inh FP 20
CCN1CCN(c2ncnc3sc(C)c(-c4ccccc4)c23)CC1	none
